Each block holds one compound with its values, some of them ahead of it. The source made the active and inactive calls. No cut-off for these calls is given here.
What was measured:
P2Y purinoceptor 1 [1] = target: T1, P2Y purinoceptor 1 (Meleagris gallopavo, UniProt P49652); assay: Inhibition of 10 nM 2-MeS-ADP-stimulated phospholipase C in turkey erythrocyte membranes using [3H]inositol; format: functional, cell membranes
Outline: (§1)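 Turkey erythrocytes labelled 18-24 h at 37 °C with 2-[³H]myo-inositol in inositol-free DMEM, then lysed hypotonically (5 mM sodium phosphate pH 7.4, 5 mM MgCl₂, 1 mM EGTA) to make ghosts. Ghosts were incubated 5 min at 30 °C in pH 7.0 Hepes/KCl buffer with 1 µM GTPγS and 10 nM 2-MeSADP. Total [³H]inositol phosphates were measured by anion-exchange chromatography; 3-8 independent determinations.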

P2X purinoceptor 2 = target: T2, P2X purinoceptor 2 (Rattus norvegicus, UniProt P49653); assay: Inhibition of inward ion current elicited by ATP at P2X2 receptor expressed in Xenopus oocytes; format: functional, cell-based, Oocyte
T2 sequence (P49653 whole entry): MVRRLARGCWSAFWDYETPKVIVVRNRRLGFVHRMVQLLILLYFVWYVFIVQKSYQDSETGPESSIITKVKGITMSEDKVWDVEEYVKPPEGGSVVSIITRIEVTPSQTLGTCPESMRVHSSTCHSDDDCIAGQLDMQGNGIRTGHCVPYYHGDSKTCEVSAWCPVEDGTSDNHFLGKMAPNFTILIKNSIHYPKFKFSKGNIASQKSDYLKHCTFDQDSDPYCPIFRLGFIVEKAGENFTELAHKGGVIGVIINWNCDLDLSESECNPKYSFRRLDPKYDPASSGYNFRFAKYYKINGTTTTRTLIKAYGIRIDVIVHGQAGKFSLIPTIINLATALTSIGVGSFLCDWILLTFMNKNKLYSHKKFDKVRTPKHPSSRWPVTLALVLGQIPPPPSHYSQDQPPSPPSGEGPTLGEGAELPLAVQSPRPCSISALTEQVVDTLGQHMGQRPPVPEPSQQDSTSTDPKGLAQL

P2X purinoceptor 3 = target: T3, P2X purinoceptor 3 (Rattus norvegicus, UniProt P49654); assay: Inhibition of inward ion current elicited by ATP was determined at recombinant P2X3 receptor expressed in Xenopus oocytes; format: functional, cell-based, Oocyte
T3 sequence (P49654 whole entry): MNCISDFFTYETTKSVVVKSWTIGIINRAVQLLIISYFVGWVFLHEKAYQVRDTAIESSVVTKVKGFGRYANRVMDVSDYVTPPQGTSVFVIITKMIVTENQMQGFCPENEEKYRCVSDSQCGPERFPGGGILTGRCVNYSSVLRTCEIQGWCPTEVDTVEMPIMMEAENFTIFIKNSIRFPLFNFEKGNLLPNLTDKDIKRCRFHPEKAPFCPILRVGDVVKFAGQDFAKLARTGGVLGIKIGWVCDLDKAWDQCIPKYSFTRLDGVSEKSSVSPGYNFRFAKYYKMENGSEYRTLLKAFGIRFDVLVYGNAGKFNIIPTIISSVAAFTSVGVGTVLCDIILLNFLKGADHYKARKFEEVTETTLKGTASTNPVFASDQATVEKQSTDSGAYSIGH

P2X purinoceptor 1 = target: T4, P2X purinoceptor 1 (Rattus norvegicus, UniProt P47824); assay: Inhibition of inward ion current elicited by ATP at P2X1 receptor expressed in Xenopus oocytes; format: functional, cell-based, Oocyte
T4 sequence (P47824 whole entry): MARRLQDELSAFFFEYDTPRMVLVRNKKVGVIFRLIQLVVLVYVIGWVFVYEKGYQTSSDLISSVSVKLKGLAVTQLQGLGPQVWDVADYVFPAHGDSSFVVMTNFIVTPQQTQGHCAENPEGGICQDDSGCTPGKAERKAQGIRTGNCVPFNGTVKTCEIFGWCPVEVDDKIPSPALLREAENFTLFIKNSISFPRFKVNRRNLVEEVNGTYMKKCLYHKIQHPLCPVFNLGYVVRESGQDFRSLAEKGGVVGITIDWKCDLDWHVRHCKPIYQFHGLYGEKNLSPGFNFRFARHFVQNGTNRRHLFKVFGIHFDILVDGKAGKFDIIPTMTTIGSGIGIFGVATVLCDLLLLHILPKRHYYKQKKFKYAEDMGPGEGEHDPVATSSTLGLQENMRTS

[2] = target: T5, P2X purinoceptor 7 (Homo sapiens) (UniProt Q99572); assay: Percent inhibition of ATP-induced K+ efflux (with cations) in adherent HEK293 cells expressing human P2X7 receptor; format: functional, cell-based; settings: concentration not given here
T5 sequence (whole entry): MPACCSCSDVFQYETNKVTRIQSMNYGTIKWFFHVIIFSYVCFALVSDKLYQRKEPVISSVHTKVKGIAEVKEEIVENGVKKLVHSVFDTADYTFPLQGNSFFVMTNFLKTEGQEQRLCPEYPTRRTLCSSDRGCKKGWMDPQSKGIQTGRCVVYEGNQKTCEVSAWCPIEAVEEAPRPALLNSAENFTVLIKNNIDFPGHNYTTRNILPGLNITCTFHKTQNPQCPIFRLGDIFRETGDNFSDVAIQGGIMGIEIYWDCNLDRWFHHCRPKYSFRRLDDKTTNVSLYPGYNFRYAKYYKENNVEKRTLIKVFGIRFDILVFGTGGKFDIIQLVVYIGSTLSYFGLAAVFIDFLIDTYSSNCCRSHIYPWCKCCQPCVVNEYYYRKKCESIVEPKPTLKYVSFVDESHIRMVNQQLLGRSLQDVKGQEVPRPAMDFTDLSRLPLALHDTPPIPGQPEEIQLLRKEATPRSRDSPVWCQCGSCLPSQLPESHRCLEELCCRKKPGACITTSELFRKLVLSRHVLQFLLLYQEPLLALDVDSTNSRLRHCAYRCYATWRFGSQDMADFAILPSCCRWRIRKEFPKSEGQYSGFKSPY
Outline: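 Adherent HEK293 cells stably expressing human P2X7, grown to 90% confluence, in saline with 1 mM MgCl₂ and 1.5 mM CaCl₂ (pH 7.5). Pretreated with 30 µM compound, then 3 mM ATP for 10 min at 37 °C. Cell K⁺ was extracted in 10% HNO₃ for 2 h and read by atomic absorbance relative to untreated cells. n=3, each in duplicate.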

[3] = target: T5, P2X purinoceptor 7 (Homo sapiens); assay: Percentage inhibition of ATP-induced K+ efflux (cation free) in adherent HEK293 cells expressing human P2X7 receptor; format: functional, cell-based; settings: concentration not given here
Outline: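 Adherent HEK293 cells stably expressing human P2X7, in divalent cation-free saline (no added MgCl₂ or CaCl₂; pH 7.5). Pretreated with 30 µM compound, then 3 mM ATP for 10 min at 37 °C. Residual cell K⁺ was extracted in 10% HNO₃ for 2 h and measured by atomic absorbance against untreated cells. n=3, each in duplicate.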

[4] = target: T5, P2X purinoceptor 7 (Homo sapiens); assay: Percent inhibition of ATP-induced K+ efflux (ethidium influx) in suspended HEK293 cells expressing human P2X7 receptor; format: functional, cell-based; settings: concentration not given here
Outline: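 Trypsinised HEK293 cells stably expressing human P2X7 were suspended in divalent cation-free saline in a stirred cuvette at 37 °C with 20 µM ethidium bromide. Cells were treated with 30 µM compound, then 300 µM ATP.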

P2Y purinoceptor 1 [5] = target: T1, P2Y purinoceptor 1; assay: Inhibition of 10 nM 2-MeS-ADP-stimulated phospholipase C in turkey erythrocyte membrane; format: functional, cell membranes; outline: as §1
[6] = target: T6, P2X purinoceptor 1 (Rattus norvegicus) (UniProt P47824); assay: Inhibition of inward ion current elicited by ATP at P2X1 receptor expressed in Xenopus oocytes at 10 uM; format: functional, cell-based; settings: Oocyte
T6 sequence (whole entry): T4 sequence (P47824 whole entry)

[7] = target: T7, P2X purinoceptor 2 (Rattus norvegicus) (UniProt P49653); assay: Inhibition of inward ion current elicited by ATP at P2X2 receptor expressed in Xenopus oocytes; IA means inactive; format: functional, cell-based; settings: Oocyte
T7 sequence (whole entry): T2 sequence (P49653 whole entry)

[8] = target: P2Y purinoceptor 1 (Meleagris gallopavo) (UniProt P49652); assay: Inhibition of 10 nM 2-MeS-ADP-stimulated phospholipase C in turkey erythrocyte membranes using [3H]inositol; IA means inactive; format: functional, cell membranes; outline: as §1
[9] = target: T6, P2X purinoceptor 1 (Rattus norvegicus); assay: Inhibition of inward ion current elicited by ATP at P2X1 receptor expressed in Xenopus oocytes; IA means inactive; format: functional, cell-based; settings: Oocyte
[10] = target: T8, P2X purinoceptor 3 (Rattus norvegicus) (UniProt P49654); assay: Inhibition of inward ion current elicited by ATP at recombinant P2X3 receptor expressed in Xenopus oocytes at 10 uM; format: functional, cell-based; settings: Oocyte
T8 sequence (whole entry): T3 sequence (P49654 whole entry)

T1 sequence (P49652 whole entry): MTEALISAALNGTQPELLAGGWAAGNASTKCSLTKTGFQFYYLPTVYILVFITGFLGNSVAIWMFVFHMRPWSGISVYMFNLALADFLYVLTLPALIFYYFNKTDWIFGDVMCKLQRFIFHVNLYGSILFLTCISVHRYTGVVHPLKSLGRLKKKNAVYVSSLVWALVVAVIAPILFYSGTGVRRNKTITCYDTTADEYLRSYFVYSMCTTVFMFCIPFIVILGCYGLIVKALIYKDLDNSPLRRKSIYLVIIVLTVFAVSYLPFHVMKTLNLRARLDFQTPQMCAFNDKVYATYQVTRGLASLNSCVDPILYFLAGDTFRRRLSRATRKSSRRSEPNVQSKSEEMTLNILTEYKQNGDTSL
P2Y purinoceptor 1 (Meleagris gallopavo), sequence (P49652 whole entry): as above

SMILES: Cc1nc(/N=N/c2cc(CP(=O)(O)O)cc(CP(=O)(O)O)c2)c(CP(=O)(O)O)c(C=O)c1O
IC50 (P2Y purinoceptor 1 [1]): 14500 nM
IC50 (P2X purinoceptor 2): 280 nM
IC50 (P2X purinoceptor 3): 25 nM
IC50 (P2X purinoceptor 1): 11 nM
inhibition [2]: 0%
inhibition [3]: -5%
inhibition [4]: 84%

SMILES: Cc1nc(/N=N/c2ccccc2)c(COP(=O)(O)O)c(C=O)c1O
IC50 (P2Y purinoceptor 1 [5]): 54000 nM
IC50 (P2X purinoceptor 2): 1200 nM
IC50 (P2X purinoceptor 3): 480 nM
IC50 (P2X purinoceptor 1): 42 nM

SMILES: Cc1nc(/N=N/c2cc(C(=O)O)ccc2C(=O)O)c(CP(=O)(O)O)c(C=O)c1O
IC50 (P2X purinoceptor 2): 486 nM
IC50 (P2X purinoceptor 3): 330 nM
IC50 (P2X purinoceptor 1): 37 nM

SMILES: Cc1nc(/N=N/c2ccc(C(=O)O)cc2)c(CCP(=O)(O)O)c(C=O)c1O
IC50 (P2Y purinoceptor 1 [1]): 100000 nM
IC50 (P2X purinoceptor 2): 2400 nM
IC50 (P2X purinoceptor 3): 145 nM
IC50 (P2X purinoceptor 1): 20 nM

SMILES: Cc1nc(/N=N/c2cc(S(=O)(=O)O)ccc2S(=O)(=O)O)c2c(c1O)COP(=O)(O)OC2
IA [7]: inactive
inhibition [2]: -1%
Inhibition activity [8]: inactive
inhibition [3]: -5%
inhibition [4]: 17%

SMILES: CC(=O)Oc1c(C)nc(/N=N/c2cc(S(=O)(=O)O)ccc2S(=O)(=O)O)c2c1COP(=O)(O)OC2
IA [9]: inactive

SMILES: Cc1nc(/N=N/c2cc(S(=O)(=O)O)ccc2Cl)c(CP(=O)(O)O)c(C=O)c1O
inhibition [2]: -5%
inhibition [3]: -8%
inhibition [4]: 40%

The remaining lines, values ahead:

IC50 (P2Y purinoceptor 1 [1]): > 100000 nM
inhibition [6]: 50%
SMILES: Cc1nc(/N=N/c2ccccc2)c(COP(=O)(O)O)c(COP(=O)(O)O)c1O

IC50 (P2Y purinoceptor 1 [1]): 100000 nM
inhibition [10]: 30%
inhibition [2]: -1%
inhibition [6]: 78%
inhibition [3]: -5%
inhibition [4]: 12%
SMILES: Cc1nc(/N=N/c2cc(S(=O)(=O)O)ccc2Cl)c(COP(=O)(O)O)c(COP(=O)(O)O)c1O

IC50 (P2Y purinoceptor 1 [1]): 100000 nM
IC50 (P2X purinoceptor 2): 11900 nM
IC50 (P2X purinoceptor 3): 140 nM
IC50 (P2X purinoceptor 1): 9.4 nM
SMILES: Cc1nc(/N=N/c2ccc(C(=O)O)cc2)c(COP(=O)(O)O)c(C=O)c1O

Inhibition activity [8]: inactive
IA [9]: inactive
SMILES: Cc1ncc(COP(=O)(O)O)c(COP(=O)(O)O)c1O
